Here are results for 15 molecules from ChEMBL document CHEMBL3779882, “The cysteine releasing pattern of some antioxidant thiazolidine-4-carboxylic acids” (Eur J Med Chem, 2016).

What all share (format): physicochemical
Series [1] is described as follows: Antioxidant activity assessed as cupric ion reducing activity treated with MeOH solution measured as ratio of sample to trolox molar extinction coefficient after 20 mins by CUPRAC assay. The method in brief: (§1)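 Reagents prepared separately: 10 mM CuSO4, 7.5 mM neocuproine and 1 M ammonium acetate buffer pH 7.0. Samples serially diluted from 6.75 μM to 1000 μM; Trolox reference at 10–70 μM. Each concentration run in triplicate. Incubated at 50°C for 20 min, then absorbance read at 450 nm for Cu(I)-neocuproine. TEAC = ε_sample/ε_Trolox.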

Series [2] in a line: Antioxidant activity assessed as cupric ion reducing activity treated with 5% DMSO measured as ratio of sample to trolox molar extinction coefficient after 20 mins by CUPRAC assay. The gist of the method:
as §1

The nature of series [3]: Antioxidant activity assessed as DPPH free radical scavenging activity treated with 5% DMSO after 50 mins. Particulars: for pIC50: read-out: IC50. The method in brief: (§2)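 Samples serially diluted from 6.75 μM to 1000 μM; BHT reference at 125–2000 μM. Sample added to 0.1 mM DPPH solution in 1:5 volume ratio. Kept in the dark at RT for 50 min, then absorbance read at 517 nm. Triplicates. Scavenging % = [1−(A_average−A_blank)/(A_control−A_blank)]×100. IC50 reported in μM as the level scavenging 50% of radical.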
A general note: The DPPH test is a chemical assay of radical scavenging.

Series [4] is described as follows: Antioxidant activity assessed as DPPH free radical scavenging activity treated with methanol after 50 mins. The method in brief: as §2
Series [5] can be described thus: Chemical stability in 5% aqueous DMSO assessed as compound remaining at 20 uM after 20 mins by HPLC analysis. The note with it: read-out: Stability.
Series [6] is described as follows: Chemical stability in 5% aqueous DMSO assessed as compound remaining at 20 uM measured immediately post treatment by HPLC analysis. The note with it: read-out: Stability. The method in brief: (§3)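 Ring opening followed by reversed-phase HPLC-DAD on a C18 column (4.6 × 250 mm). Mobile phase water:acetonitrile 30:70 at 0.5 ml/min, 25°C. Detection at 254 nm, 5 μL injections. Cysteine release tracked from the peak of the aldehyde freed by ring cleavage. Injections made right after dissolution and again after 50 min.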

A short description of series [7]: Chemical stability in PBS buffer assessed as compound remaining at 20 uM after 20 mins by HPLC analysis. Particulars: read-out: Stability.
A short description of series [8]: Chemical stability in 5% aqueous DMSO assessed as compound remaining at 20 uM after 50 mins by HPLC analysis. Particulars: read-out: Stability. The method in brief: as §3
A short description of series [9]: Chemical stability in PBS buffer assessed as compound remaining at 20 uM measured immediately post treatment by HPLC analysis. Particulars: read-out: Stability. The method in brief: as §3
Series [10] in a line: Chemical stability in PBS buffer assessed as compound remaining at 20 uM after 50 mins by HPLC analysis. The note with it: read-out: Stability. The gist of the method: as §3
The nature of series [11]: Chemical stability in 0.1 M phosphoric acid at pH 2 assessed as compound remaining at 20 uM measured immediately post treatment by HPLC analysis. The note with it: read-out: Stability. The gist of the method:
as §3

The nature of series [12]: Chemical stability in 0.1 M phosphoric acid at pH 2 assessed as compound remaining at 20 uM after 20 mins by HPLC analysis. The note with it: read-out: Stability.
A short description of series [13]: Chemical stability in 0.1 M phosphoric acid at pH 2 assessed as compound remaining at 20 uM after 50 mins by HPLC analysis. Particulars: read-out: Stability. The method in brief:
as §3

Series [14] can be described thus: Chemical stability in MeOH solution assessed as compound remaining at 20 uM measured immediately post treatment by HPLC analysis. The note with it: read-out: Stability. The gist of the method: as §3
Series [15] can be described thus: Chemical stability in MeOH solution assessed as compound remaining at 20 uM after 20 mins by HPLC analysis.
The nature of series [16]: Chemical stability in MeOH solution assessed as compound remaining at 20 uM after 50 mins by HPLC analysis. The method in brief:
as §3

pIC50: −log10 of the molar value.

What is called pIC50 is −log10 of the IC50, conventionally taken in molar units. As for `O=C(O)[C@@H]1CSC(c2ccccc2)N1` (mixture of isomers), the Ratio in series [1] is 1.54; in [2] it was 0.99. In addition, the pIC50 in series [3] is 4.34; in [4], 3.07. In addition, the figures for the remaining at 20 min, 20 µM in [5], in series [7] and in series [12] were 27.8%, 27.8% and 62.4%, respectively. The remaining at 0 min, 20 µM in [6] is 76.3%; in series [9], 78.4%; in [11] it was 85%; in [14], 96.1%. The remaining at 50 min, 20 µM stood at 13.8% in [8], 13.8% in series [10] and 49.9% in [13]. Also, the Stability was 95.7% in series [15] and 95.4% in [16].
As to `O=C(O)[C@@H]1CSC(c2cccc(Cl)c2)N1` (mixture of isomers), the Ratio in series [1] is 1.5; in [2] it was “ND(Insoluble)”. For the same molecule, in [3], the IC50 entry was “ND(Insoluble)”.
With `O=C(O)[C@@H]1CSC(c2ccc(Cl)cc2)N1` (mixture of isomers), the Ratio in [1] is on record as 1.52; in [2], “ND(Insoluble)”. Besides, the IC50 entry in series [3] was “ND(Insoluble)”.
For `Cc1ccc(C2N[C@H](C(=O)O)CS2)cc1` (mixture of isomers), the figures for the Ratio in series [1] and in [2] were 1.22 and “ND(Insoluble)”, respectively. Further, the IC50 entry in series [3] is given as “ND(Insoluble)”.
Consider `O=C(O)[C@@H]1CSC(c2cccc(F)c2F)N1` (mixture of isomers), for which the Ratio in series [1] is recorded as 0.83; in series [2], 0.84. Moreover, the figures for the pIC50 in series [3] and in series [4] were 4.33 and under 3.00, respectively. Also, the remaining at 20 min, 20 µM in series [5] is 50%; in series [7], 69.3%; in [12] it was 64.6%. Moreover, the remaining at 0 min, 20 µM in [6] was 83.7%; in series [9], 92.7%; in [11] it was 87.3%; in series [14], 100%. In addition, the remaining at 50 min, 20 µM is 28.7% in [8], 50.1% in [10] and 43.5% in series [13]. For the same molecule, the Stability in series [15] was found to be 100%; in series [16], 98.8%.
On to `Cc1ccccc1C1N[C@H](C(=O)O)CS1` (mixture of isomers), for which the values for the Ratio in [1] and in series [2] were 0.57 and 0.75, respectively. Besides, the pIC50 in [3] is 4.41; in series [4] it was 4.34. Also, the remaining at 20 min, 20 µM in [5] was 5.9%; in series [7] it was 11.3%; in [12] it was 11.3%. In addition, the remaining at 0 min, 20 µM in series [6] was 6.8%; in [9], 15.2%; in [11] it was 12.9%; in [14], 4%. In addition, the figures for the remaining at 50 min, 20 µM in series [8], in [10] and in series [13] were 5.6%, 8.9% and 10.1%, respectively. The figures for the Stability in series [15] and in series [16] were 4.1% and 4.2%, respectively.
On to `N#Cc1ccccc1C1N[C@H](C(=O)O)CS1` (mixture of isomers), for which the Ratio result in series [1] and in series [2] was “ND(Insoluble)” in each case. Besides, the negative logarithm of the IC50 (pIC50) in series [3] and in series [4] was under 3.00 throughout.
Take `O=C(O)[C@@H]1CSC(c2c(F)cccc2F)N1` (mixture of isomers): the Ratio in [1] is 0.83; in series [2] it was 1.05. Further, the pIC50 in [3] is 4.42; in series [4], 3.46. Further, the results for the remaining at 20 min, 20 µM in series [5], in series [7] and in series [12] were 39.2%, 61.1% and 72.3%, respectively. The remaining at 0 min, 20 µM in series [6] is 53.8%; in series [9], 79.4%; in [11] it was 96.2%; in [14] it was 100%. Further, the results for the remaining at 50 min, 20 µM in series [8], in series [10] and in series [13] were 38.2%, 46.9% and 54.8%, respectively. Besides, the Stability in series [15] was determined as 99.4%; in [16], 98.2%.
With `O=C(O)[C@@H]1CSC(c2cccc(Cl)c2Cl)N1` (mixture of isomers), the Ratio in [1] was determined as 0.93; in series [2] it was 0.99. In addition, the figures for the negative logarithm of the IC50 (pIC50) in series [3] and in series [4] were 4.21 and 4.34, respectively. Also, the remaining at 20 min, 20 µM in [5] was 16.6%; in series [7] it was 17.4%; in series [12] it was 17.5%. The remaining at 0 min, 20 µM in series [6] amounted to 17.8%; in [9], 15.3%; in series [11], 21.7%; in series [14], 15.5%. The remaining at 50 min, 20 µM in series [8] worked out at 15.7%; in series [10] it was 17.9%; in [13], 14.2%. Moreover, the Stability is given as 25.2% in [15] and 38.2% in series [16].
As for `O=C(O)[C@@H]1CSC(c2ccccc2Br)N1` (mixture of isomers), the figures for the Ratio in series [1] and in series [2] were 0.8 and 1, respectively. The pIC50 was 4.42 in series [3] and 4.41 in [4]. Also, the remaining at 20 min, 20 µM in series [5] was found to be 16.2%; in series [7] it was 16.3%; in [12] it was 11.5%. Also, the remaining at 0 min, 20 µM in series [6] worked out at 19%; in series [9], 11.6%; in series [11], 14.1%; in series [14] it was 70.5%. Further, the remaining at 50 min, 20 µM in series [8] came to 14.3%; in series [10], 18.5%; in [13], 9.5%. Further, the Stability in series [15] stood at 74%; in series [16] it was 75.6%.
Take `O=C(O)[C@@H]1CSC(c2ccc([N+](=O)[O-])cc2)N1` (mixture of isomers): the Ratio in [1] is listed as 0.74; in [2], “ND(Insoluble)”. Also, in series [3], the IC50 result is listed as “ND(Insoluble)”.
Turning to `COc1ccccc1C1N[C@H](C(=O)O)CS1` (mixture of isomers), the Ratio in series [1] is reported as 0.96; in [2], 0.79. In addition, the pIC50 in series [3] was 4.53; in [4], 3.47. Further, the remaining at 20 min, 20 µM came out at 43.9% in [5], 34% in [7] and 78.9% in [12]. For the same molecule, the remaining at 0 min, 20 µM stood at 82.8% in [6], 82.5% in [9], 92.9% in series [11] and 100% in series [14]. The figures for the remaining at 50 min, 20 µM in series [8], in [10] and in series [13] were 26.8%, 21% and 67.6%, respectively. The Stability in series [15] is on record as 98.6%; in series [16], 97.3%.
In the case of `COc1ccc(C2N[C@H](C(=O)O)CS2)cc1` (mixture of isomers), the Ratio entry in series [1] and in series [2] was “ND(Insoluble)” throughout. In addition, the IC50 entry in series [3] was “ND(Insoluble)”.
Regarding `Cc1cc(C(C)(C)C)c(O)c(C(C)(C)C)c1` [BUTYLATED HYDROXYTOLUENE], in series [3], the IC50 result is listed as “ND(Insoluble)”. For the same molecule, the negative logarithm of the IC50 (pIC50) in series [4] was 3.29.
Take `N[C@@H](CS)C(=O)O` [CYSTEINE]: the results for the Ratio in [1] and in series [2] were 0.63 and 0.49, respectively. For the same molecule, the pIC50 in series [3] is 4.74; in [4] it was 4.72.
